From ChEMBL document CHEMBL1154616, “Synthesis and antitumor activity studies of some new fused 1,2,4-triazole derivatives carrying 2,4-dichloro-5-fluorophenyl moiety” (Eur J Med Chem, 2009)

Key:
Type in all cases: functional
SN12C = assay: Anticancer activity against human SN12C cells after 48 hrs by sulforhodamine B assay
Procedure, shortened: (§1)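 Full 60-cell-line panel, compounds tested over a five-log dose range. Cells are preincubated on microtiter plates, the agent is added, and cultures run 48 h. The end point is sulphorhodamine B protein staining. GI50 is taken as the concentration giving 50% growth inhibition relative to untreated control cells.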

SR = assay: Anticancer activity against human SR cells after 48 hrs by sulforhodamine B assay
Procedure, shortened: (§2)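 Cells from the 60-line full panel are preincubated on microtiter plates, then treated across a five-log dose range for 48 h. Growth is read with the protein-binding dye sulforhodamine B. GI50 is the concentration giving 50% growth inhibition relative to untreated control cells.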

UO-31 = assay: Anticancer activity against human UO31 cells after 48 hrs by sulforhodamine B assay; conditions: UO-31, 48 h; procedure, shortened: as §2
OVCAR-3 = assay: Anticancer activity against human OVCAR-3 cells after 48 hrs by sulforhodamine B assay; conditions: OVCAR-3, 48 h; procedure, shortened: as §1
DU-145 = assay: Anticancer activity against human DU145 cells after 48 hrs by sulforhodamine B assay; conditions: DU-145, 48 h; procedure, shortened: as §1
K562 = assay: Anticancer activity against human K562 cells after 48 hrs by sulforhodamine B assay; conditions: K562, 48 h; procedure, shortened: as §1
SK-OV-3 = assay: Anticancer activity against human SKOV3 cells after 48 hrs by sulforhodamine B assay; conditions: SK-OV-3, 48 h; procedure, shortened: as §1
MDA-MB-231 = assay: Anticancer activity against human MDA-MB-231 cells after 48 hrs by sulforhodamine B assay; conditions: MDA-MB-231, 48 h; procedure, shortened: as §1
MCF7 [1] = assay: Anticancer activity against human MCF7 cells assessed as cell growth at 100 uM after 48 hrs by sulforhodamine B assay relative to control; conditions: MCF7, 48 h, read-out: Activity
Procedure, shortened: (§3)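 Three-cell-line prescreen (NCI-H460 lung, MCF7 breast, SF 268 CNS), each preincubated on microtiter plates. The agent is added at a single concentration and cultures are incubated 48 h. Growth is read by sulphorhodamine B protein staining and reported as percent growth of treated versus untreated control cells; negative values indicate cell kill.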

[2] = Anticancer activity against human […] cells after 48 hrs by sulforhodamine B assay; procedure, shortened: as §1
LOX IMVI = assay: Anticancer activity against human LOXIMVI cells after 48 hrs by sulforhodamine B assay; procedure, shortened: as §1
NCI-H460 = assay: Anticancer activity against human NCI-H460 cells assessed as cell growth at 100 uM after 48 hrs by sulforhodamine B assay relative to control; conditions: NCI-H460, 48 h, read-out: Activity; procedure, shortened: as §3
[3] = Anticancer activity against human Hs 578T cells after 48 hrs by sulforhodamine B assay; procedure, shortened: as §1
HL-60(TB) = assay: Anticancer activity against human HL-60(TB) cells after 48 hrs by sulforhodamine B assay; conditions: HL-60, 48 h
Procedure, shortened: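 Run within the full 60-cell-line panel across a five-log dose range. GI50 was taken as the concentration causing 50% growth inhibition relative to untreated control cells.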

OVCAR-5 = assay: Anticancer activity against human OVCAR5 cells after 48 hrs by sulforhodamine B assay; conditions: OVCAR-5, 48 h; procedure, shortened: as §1
PC-3 = assay: Anticancer activity against human PC3 cells after 48 hrs by sulforhodamine B assay; conditions: PC-3, 48 h; procedure, shortened: as §1
SW-620 = assay: Anticancer activity against human SW620 cells after 48 hrs by sulforhodamine B assay; conditions: SW-620, 48 h; procedure, shortened: as §2
SNB-75 = assay: Anticancer activity against human SNB75 cells after 48 hrs by sulforhodamine B assay; conditions: SNB-75, 48 h; procedure, shortened: as §2
HCT-15 = assay: Anticancer activity against human HCT15 cells after 48 hrs by sulforhodamine B assay; conditions: HCT-15, 48 h; procedure, shortened: as §1
HOP-92 = assay: Anticancer activity against human HOP92 cells after 48 hrs by sulforhodamine B assay; conditions: HOP-92, 48 h; procedure, shortened: as §1
MOLT-4 = assay: Anticancer activity against human MOLT4 cells after 48 hrs by sulforhodamine B assay; conditions: MOLT-4, 48 h; procedure, shortened: as §1
NCI/ADR-RES = assay: Anticancer activity against human NCI/ADR-RES cells after 48 hrs by sulforhodamine B assay; procedure, shortened: as §1
T47D = assay: Anticancer activity against human T47D cells after 48 hrs by sulforhodamine B assay; procedure, shortened: as §2
ACHN = assay: Anticancer activity against human ACHN cells after 48 hrs by sulforhodamine B assay; procedure, shortened: as §1
OVCAR-8 = assay: Anticancer activity against human OVCAR8 cells after 48 hrs by sulforhodamine B assay; conditions: OVCAR-8, 48 h; procedure, shortened: as §1
MCF7 [4] = assay: Anticancer activity against human MCF7 cells after 48 hrs by sulforhodamine B assay; conditions: MCF7, 48 h; procedure, shortened: as §1
NCI-H23 = assay: Anticancer activity against human NCI-H23 cells after 48 hrs by sulforhodamine B assay; conditions: NCI-H23, 48 h; procedure, shortened: as §1

In the case of `Fc1cc(C2=Nn3c(nnc3-c3cc(F)c(Cl)cc3Cl)SC2)c(Cl)cc1Cl`, the GI50 (SN12C) is reported as 18.4 µM, the GI50 (SR) is reported as 25.4 µM and the GI50 (UO-31) is reported as 31.3 µM. It also gave a GI50 (OVCAR-3) of 11.5 µM, a GI50 (DU-145) of 36.6 µM and a GI50 (K562) of 17.8 µM. For the same molecule, the GI50 (SK-OV-3) was 29.2 µM, the GI50 (MDA-MB-231) was 13.4 µM and the growth at 100 µM (MCF7 [1]) was 44%. It also gave a GI50 [2] of 6 µM, a GI50 (LOX IMVI) of 21.6 µM and a growth at 100 µM (NCI-H460) of 6%. The GI50 [3] was 21.9 µM, the GI50 (HL-60(TB)) was 80.4 µM and the GI50 (OVCAR-5) was 56.8 µM. For the same molecule, the GI50 (PC-3) was 16.9 µM, the GI50 (SW-620) was 22.6 µM and the GI50 (SNB-75) was 26.2 µM. The GI50 (HCT-15) was 20.2 µM, the GI50 (HOP-92) was 11.3 µM and the GI50 (MOLT-4) was 16.9 µM. It also gave a GI50 (NCI/ADR-RES) of 27.4 µM, a GI50 (T47D) of 4.93 µM and a GI50 (ACHN) of 26.6 µM. For the same molecule, the GI50 (OVCAR-8) was 26 µM, the GI50 (MCF7 [4]) was 16.8 µM and the GI50 (NCI-H23) was 21.8 µM.
